Reference: ChEMBL document CHEMBL4627265, “Optimization of 8-oxoadenines with toll-like-receptor 7 and 8 activity” (Bioorg Med Chem Lett, 2020)
The source made the active and inactive calls. The calls are words filed in the database; no cut-off is given here.

Molecular target: T1, Toll-like receptor 8 (Homo sapiens) (UniProt Q9NR97)
T1 sequence (whole entry): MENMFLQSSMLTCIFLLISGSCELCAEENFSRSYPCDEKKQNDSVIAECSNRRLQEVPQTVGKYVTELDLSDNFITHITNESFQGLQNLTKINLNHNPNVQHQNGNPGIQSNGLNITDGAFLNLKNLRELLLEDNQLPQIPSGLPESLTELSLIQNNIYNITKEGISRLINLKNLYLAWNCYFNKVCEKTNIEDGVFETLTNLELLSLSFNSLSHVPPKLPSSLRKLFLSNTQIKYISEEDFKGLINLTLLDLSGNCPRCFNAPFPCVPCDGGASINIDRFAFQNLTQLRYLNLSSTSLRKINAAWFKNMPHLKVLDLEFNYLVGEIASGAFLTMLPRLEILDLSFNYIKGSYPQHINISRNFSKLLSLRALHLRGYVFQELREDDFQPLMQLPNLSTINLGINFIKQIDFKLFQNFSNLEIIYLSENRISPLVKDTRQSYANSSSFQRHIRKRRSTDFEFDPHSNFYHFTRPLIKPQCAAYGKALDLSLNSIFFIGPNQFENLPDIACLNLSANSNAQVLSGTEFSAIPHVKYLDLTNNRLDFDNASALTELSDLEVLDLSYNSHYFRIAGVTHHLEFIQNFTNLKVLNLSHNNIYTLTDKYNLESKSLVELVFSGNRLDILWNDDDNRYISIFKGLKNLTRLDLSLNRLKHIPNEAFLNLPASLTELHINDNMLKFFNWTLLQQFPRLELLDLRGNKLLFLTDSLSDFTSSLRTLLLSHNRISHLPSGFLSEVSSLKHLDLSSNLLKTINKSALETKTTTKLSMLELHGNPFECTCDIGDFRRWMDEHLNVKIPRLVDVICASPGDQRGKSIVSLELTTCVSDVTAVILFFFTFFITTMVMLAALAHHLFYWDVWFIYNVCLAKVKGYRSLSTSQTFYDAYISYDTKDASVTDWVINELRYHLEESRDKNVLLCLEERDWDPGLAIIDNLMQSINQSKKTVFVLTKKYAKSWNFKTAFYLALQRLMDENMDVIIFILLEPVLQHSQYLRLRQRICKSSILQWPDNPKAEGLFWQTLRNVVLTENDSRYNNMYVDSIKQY
Assay: Agonist activity at TLR8 in human PBMC assessed as induction of myeloid dendritic cell maturation by measuring CD80 level at 0.1 uM after 6 hrs by flow cytometry
Type: cell-based
Outline: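 hPBMCs stimulated 6 h at a single 0.1 μM dose; HLA-DR, MHC-I, CD80 and CD86 on mDCs and pDCs measured by flow cytometry, expressed as fold change versus unstimulated cells. Mean ± SD of three independent experiments in three different donors.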

- Activity: inactive
SMILES: Nc1nc(OCCCCO)nc2c1[nH]c(=O)n2CC1CCNCC1
